Compound activity as filed in PubChem BioAssay.
Env fusion inh – HIV envelope-mediated fusion inhibition. HeLa-JRFL Env/CEM21 cell fusion, luciferase. inhibition, % at 12.3 µM. 360,000 compounds, 1.1% hits. AID 651610;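 active = mean replicate inhibition score of at least 50 and every replicate individually at or above 50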
INS-1E GSIS act – GLuc luminescence reporter in INS-1E cells, primary screen for activators of glucose-dependent secretion of insulin; 370,000 compounds, 0.61% hits; activation, % at 16.6 µM; INS-1E GLuc reporter insulin secretion, 2-3 h;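 active = lowest replicate activation of at least 40%, so every replicate reaches that level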
FN deposition inh – fibronectin deposition inhibition | AID 743247 | 350,000 compounds, 0.086% hits | AH1F fibroblasts, Alexa488-fibronectin deposition fluorescence, overnight | inhibition, % at 12.6 µM;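 active = mean inhibition across replicates of 30% or more, regardless of how many single replicates reach that level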
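Material: AH1F fibroblast monolayer depositing Alexa488-labelled fibronectin into matrix / Amount: 10000 AH1F cells per well / Signal: fluorescence 485/525 nm / Medium: DMEM, 2% serum / Compound: single dose, pinned / Incubation: 1 h cell adhesion before compound, then overnight fibronectin incubation / Reagent: Alexa488-FN, 24 nM final / Read-out: inhibition of fibronectin deposition signal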
ERp5 block – inhibitors of human ERp5; 350,000 compounds, 0.05% hits; Q15084; inhibition, % at 9.99 µM; AID 651711; ERp5 insulin aggregation, absorbance 650 nm, 90 min;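 active = mean replicate inhibition above about 25%, with every replicate also reaching it, limit read from the data, passing the limit was not always enough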
Target sequence (Q15084 whole entry, looked up): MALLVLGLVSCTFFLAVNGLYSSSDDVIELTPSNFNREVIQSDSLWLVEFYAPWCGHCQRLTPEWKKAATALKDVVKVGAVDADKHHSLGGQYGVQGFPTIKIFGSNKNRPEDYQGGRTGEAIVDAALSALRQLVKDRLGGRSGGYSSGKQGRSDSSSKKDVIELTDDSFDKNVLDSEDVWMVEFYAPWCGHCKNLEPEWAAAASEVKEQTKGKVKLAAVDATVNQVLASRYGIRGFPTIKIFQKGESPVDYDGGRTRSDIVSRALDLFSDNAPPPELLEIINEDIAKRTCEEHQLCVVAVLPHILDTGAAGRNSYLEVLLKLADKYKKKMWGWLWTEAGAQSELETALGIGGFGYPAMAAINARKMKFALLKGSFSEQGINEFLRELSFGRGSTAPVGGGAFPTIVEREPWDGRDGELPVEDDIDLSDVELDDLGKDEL
PDI inh – blocks human protein disulfide isomerase activity; P07237; PDI insulin aggregation turbidity, A650, 90 min; inhibition, % at 10 µM; 350,000 compounds, 0.052% hits;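 active = mean inhibition across replicates of 30% or more, whatever share of single replicates reach that level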
Numbers stand for hits; - = inactive; . = no result shown; ! = repeats disagree. Most compounds without a hit are left out; they make up all but 1.4% or so of the library.

SMILES | Env fusion inh | INS-1E GSIS act | FN deposition inh | ERp5 block | PDI inh
Cc1ccc(OC(=O)N(C)C[C@@H]2OCc3ccccc3-c3c(n(C)c4ccccc34)C(=O)N([C@@H](C)CO)C[C@@H]2C)cc1 | . | - | - | - | .
CC(=O)c1c(C)n(Cc2ccccc2)c2ccc(O)cc12 | - | - | - | - | -
COc1ccc(CNCCc2c[nH]c3ccccc23)c(OC)c1C | 71 | - | - | - | -
CC(=O)c1c(C)n(C2CCCCC2)c2ccc(O)cc12 | 62.1 | - | - | - | -
O=C1C=CC(=O)C2C1C1(Cl)C(Cl)=C(Cl)C2(Cl)C1(Cl)Cl (stereo unspecified) | 66 | - | - | - | -
CN1CCN(c2cc([N+](=O)[O-])ccc2Cl)CC1 | - | - | - | - | -
CC(C)(C)c1cc([N+](=O)[O-])cc(C(C)(C)C)c1O | 58.3 | - | - | - | .
C=CCSc1nc2c(c(-c3ccsc3)c1C#N)CN(C)CC2 | - | 46 | - | - | -
COC(=O)[C@@H]1[C@@H](CO)[C@@H]2Cn3c(ccc(C4=CCCCC4)c3=O)[C@H]1N2C(=O)Cc1ccccn1 | . | - | . | - | .
CC(C)c1cc(Br)c(NC(=O)Nc2cccnc2)c(Br)c1 | - | 115 | - | - | -
CC=Cc1ccc2n(c1=O)C[C@H]1[C@H](CO)[C@@H](C(=O)OC)[C@@H]2N1CC1CCCC1 (mixture of isomers) | . | - | . | - | .
CN1C(=O)NC(=O)[C@]2(Cc3ccccc3N3CCN(c4ccccc4)CC32)C1=O (stereo partly specified) | - | . | - | . | -
CCn1nc(/C=C/c2ccccc2)nc2c(=O)n(C)c(=O)nc1-2 | - | - | . | 38.1 | -
OC[C@@H]1Nc2ccc(C#Cc3cccnc3)cc2[C@H]2NCC[C@@H]12 | . | - | - | . | .
COc1ccc(CCN)cc1O | - | - | - | - | -
COc1ccc(C(O)(c2cncnc2)C2CC2)cc1 (stereo unspecified) | - | . | . | - | .
COC(=O)[C@@H]1[C@@H](CO)[C@@H]2Cn3c(ccc(C4=CCCCC4)c3=O)[C@H]1N2C(=O)CC1CC1 | . | - | . | - | .
FC(F)(F)CN1C[C@@H]2C(c3ccc(Br)cc3)[C@H](C1)N2CC1CC1 (stereo partly specified) | . | - | - | . | .
CCC(C)C(NC(=O)CCCNC(=O)CCC(=O)OC1O[C@H]2OC3(C)CC[C@H]4[C@H](C)CCC(C1C)C24OO3)C(=O)O (stereo partly specified) | 58 | - | - | - | -
O=[N+]([O-])c1ccccc1-c1cc(-c2ccccc2)cc(-c2ccccc2)[n+]1Cc1ccccc1Cl | 61.1 | - | - | - | .
O=C(Cc1cccnc1)N1CCCCN2[C@H](CO)[C@@H](c3ccc(C#CC4CCCC4)cc3)[C@H]2C1 | . | - | . | - | .
O=C(Nc1cccc(OC(=O)N2CCCCC2)c1)N1CCCCC1 | . | . | . | . | -
CCOC(=O)[C@]12Cc3cc(OC)ccc3[C@H]1N(C1CCCCC1)C(=O)c1cc(OC)ccc12 | - | 325.1 | . | - | .
Cc1nn(Cc2ccc(Cl)cc2Cl)c(Cl)c1C(=O)Nc1ccc(OC(F)F)cc1 | - | 70.6 | - | . | -
CCNc1nc(Cl)nc(NC(C)C)n1 | - | 71.4 | - | . | -
SMILES | Env fusion inh | INS-1E GSIS act | FN deposition inh | ERp5 block | PDI inh
CC(C)[N+](C)(CCC(C(N)=O)(c1ccccc1)c1ccccc1)C(C)C | - | 48 | - | - | -
COc1ccc(-c2ccc([C@@H]3[C@@H](CO)N4CCCCN(C(=O)Cc5ccccc5)C[C@H]34)cc2)cc1 | . | - | . | - | .
COc1ccc(C#Cc2ccc([C@@H]3[C@@H](CO)N4CCCCN(C(=O)Cc5ccccc5)C[C@@H]34)cc2)cc1 | . | - | . | - | .
CC(C)CC#Cc1ccc([C@H]2[C@H](CO)N3CCCCN(C(=O)Cc4ccccn4)C[C@@H]23)cc1 | . | - | . | . | .
Cc1nn(Cc2ccc(Cl)cc2Cl)c(Cl)c1C(=O)O | - | - | - | - | -
Cc1nc2ccccc2c(=O)n1-c1ccc(Cl)c(Cl)c1 | - | 40.2 | - | - | -
COC(=O)[C@H]1[C@H](CO)[C@H]2Cn3c(ccc(C4=CCCCC4)c3=O)[C@@H]1N2C(=O)Cc1ccccn1 | . | - | . | - | .
CN1[C@@H]2CN(CC3CC3)C[C@H]1C2c1ccc(Br)cc1 (stereo partly specified) | . | - | - | . | .
COOCC1(C(=O)OC)C[C@H](c2ccc(OC)cc2)N(Cc2ccccc2OC)[C@@H]1c1ccccc1C (stereo partly specified) | 89 | . | - | - | .
CC(=O)N1C[C@@H]2C(c3ccccc3)[C@H](C1)N2C (stereo partly specified) | . | - | - | . | .
CC(=O)OC1CC(OC2C(O)CC(OC3C(O)CC(OC4CCC5(C)C(CCC6C5CCC5(C)C(C7=CC(=O)OC7)CCC65O)C4)OC3C)OC2C)OC(C)C1OC1OC(CO)C(O)C(O)C1O (stereo unspecified) | 69 | . | - | - | -
Cc1ccc(-n2c(C)nc3ccccc3c2=O)cc1C | - | - | - | - | -
CC12CCC(=O)C=C1C=CC1C2CCC2(C)C(O)CCC12 (stereo unspecified) | 80.7 | - | - | - | -
CC(Cc1ccc(O)cc1)NCC(O)c1cc(O)cc(O)c1 (stereo unspecified) | 74 | - | - | - | -
Clc1ccc(COC(Cn2ccnc2)c2ccc(Cl)cc2Cl)c(Cl)c1 (stereo unspecified) | - | 48.5! | - | - | -
C[C@]12CCC3C(CCC4=C/C(=N/OCC(=O)NC(CCC(=O)O)C(=O)O)CC[C@@]43C)C1CCC2O (stereo partly specified) | - | 44.1 | - | - | -
